Measured values from ChEMBL document CHEMBL3421616, “Conformational Restriction Leading to a Selective CB2 Cannabinoid Receptor Agonist Orally Active Against Colitis” (ACS Med Chem Lett, 2015).
pKi: −log10 of the molar value. Activity calls are given as the source filed them. No cut-off for these calls is given here.

Assays:
[1] = target: Cannabinoid receptor 1 (Homo sapiens, UniProt P21554); experiment: Displacement of [3H]-CP55940 from human CB1 receptor after 1 hr by scintillation counting analysis
Cannabinoid receptor 1, sequence (P21554 whole entry): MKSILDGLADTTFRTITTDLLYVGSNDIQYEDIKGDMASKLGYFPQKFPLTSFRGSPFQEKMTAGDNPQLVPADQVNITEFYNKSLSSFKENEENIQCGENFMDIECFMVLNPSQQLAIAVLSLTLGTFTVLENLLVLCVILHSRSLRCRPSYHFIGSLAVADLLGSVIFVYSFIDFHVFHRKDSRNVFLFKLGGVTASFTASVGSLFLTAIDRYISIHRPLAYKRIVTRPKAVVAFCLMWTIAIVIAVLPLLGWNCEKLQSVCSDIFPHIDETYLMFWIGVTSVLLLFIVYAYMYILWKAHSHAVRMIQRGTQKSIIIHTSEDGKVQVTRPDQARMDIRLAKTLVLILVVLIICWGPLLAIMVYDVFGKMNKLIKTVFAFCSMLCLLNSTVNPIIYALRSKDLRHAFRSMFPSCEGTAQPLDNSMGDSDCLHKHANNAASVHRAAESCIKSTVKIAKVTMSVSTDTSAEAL

[2] = target: T1, Cannabinoid receptor 2 (Homo sapiens, UniProt P34972); experiment: Displacement of [3H]-CP55940 from human CB2 receptor after 1 hr by scintillation counting analysis
T1 sequence (P34972 whole entry): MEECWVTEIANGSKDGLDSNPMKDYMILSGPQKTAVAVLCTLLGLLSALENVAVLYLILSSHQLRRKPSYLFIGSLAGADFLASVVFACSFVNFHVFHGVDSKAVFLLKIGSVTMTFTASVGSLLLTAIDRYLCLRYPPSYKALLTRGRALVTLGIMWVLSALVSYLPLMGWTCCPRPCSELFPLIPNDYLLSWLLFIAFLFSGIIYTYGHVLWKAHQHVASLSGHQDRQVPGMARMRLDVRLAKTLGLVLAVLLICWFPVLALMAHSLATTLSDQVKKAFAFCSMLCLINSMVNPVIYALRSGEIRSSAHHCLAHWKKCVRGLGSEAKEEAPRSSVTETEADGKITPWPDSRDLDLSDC

[3] = target: T1, Cannabinoid receptor 2; experiment: Agonist activity at human CB2 receptor after 1 hr by [35S]-GTPgammaS binding assay; format: functional
[4] = tested on: Mus musculus; experiment: Anticolitis activity in TNBS-induced C57Bl6 mouse acute colitis model assessed as reduction of mortality rate at 0.1 to 10 mg/kg, po qd administered over 7 days, starting 2 days prior to TNBS challenge measured 5 days post TNBS challenge relative to vehicle-treated control; format: functional, organism-based
Outline: (§1)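 Mice given test article orally in carboxymethyl cellulose once daily at 0.1, 1 or 10 mg/kg for 7 days, beginning 2 days before TNBS colitis induction; vehicle-only (CMC) controls. Survival followed throughout; body weight loss, semiquantitative macroscopic colon score, histological score and colonic TNFα and IL-1β mRNA assessed at euthanasia 5 days after TNBS. Mean ± SEM, 10 mice per group.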

[5] = tested on: Mus musculus; experiment: Anticolitis activity in TNBS-induced C57Bl6 mouse acute colitis model assessed as decrease in degree of inflammation infiltrate, presence of erosion, ulceration, necrosis and depth, surface extension of lesions at 10 mg/kg, po qd administered over 7 days, starting 2 days prior to TNBS challenge measured 5 days post TNBS challenge by Giemsa staining relative to vehicle-treated control; format: functional; parameters: scale not given: the % may be the effect or the level left; outline: as §1
[6] = tested on: MDCK-II; experiment: Inhibition of MDR1 in MDCK2 cells at 10 uM after 30 mins by calcein AM uptake assay relative to control; format: cell-based; conditions: Canis lupus familiaris
Outline: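 MDR1-MDCKII cells; P-gp function read as cellular calcein AM uptake after 30 min incubation at 37 °C.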

[7] = tested on: Mus musculus; experiment: Anticolitis activity in TNBS-induced C57Bl6 mouse acute colitis model assessed as downregulation of IL-1beta mRNA expression in colon at 10 mg/kg, po qd administered over 7 days, starting 2 days prior to TNBS challenge measured 5 days post TNBS challenge by real-time PCR analysis; format: functional, organism-based; parameters: dose 10 mg/kg; outline: as §1
[8] = tested on: Mus musculus; experiment: Anticolitis activity in po dosed TNBS-induced C57Bl6 mouse acute colitis model assessed as decrease in bowel thickness and areas of ulceration administered as qd over 7 days, starting 2 days prior to TNBS challenge measured 5 days post TNBS challenge; format: functional, organism-based; outline: as §1
[9] = Fraction unbound in human plasma after 18 hrs by equilibrium dialysis method; format: ADME, cell-free
Outline: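 Plasma protein binding by equilibrium dialysis, 18 h at 37 °C.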

[10] = tested on: Mus musculus; experiment: Anticolitis activity in TNBS-induced C57Bl6 mouse acute colitis model assessed as downregulation of TNF-alpha mRNA expression in colon at 10 mg/kg, po qd administered over 7 days, starting 2 days prior to TNBS challenge measured 5 days post TNBS challenge by real-time PCR analysis; format: functional, organism-based; parameters: dose 10 mg/kg; outline: as §1
[11] = target: hERG (KCNH2) (Homo sapiens, UniProt Q12809); experiment: Binding affinity to human ERG expressed in HEK293 cells assessed as inhibition of tail current at 1 uM after 5 to 10 mins by patch-clamp assay relative to control; format: cell-based; conditions: HEK293 cells expressing human ERG
hERG (KCNH2), sequence (Q12809 whole entry): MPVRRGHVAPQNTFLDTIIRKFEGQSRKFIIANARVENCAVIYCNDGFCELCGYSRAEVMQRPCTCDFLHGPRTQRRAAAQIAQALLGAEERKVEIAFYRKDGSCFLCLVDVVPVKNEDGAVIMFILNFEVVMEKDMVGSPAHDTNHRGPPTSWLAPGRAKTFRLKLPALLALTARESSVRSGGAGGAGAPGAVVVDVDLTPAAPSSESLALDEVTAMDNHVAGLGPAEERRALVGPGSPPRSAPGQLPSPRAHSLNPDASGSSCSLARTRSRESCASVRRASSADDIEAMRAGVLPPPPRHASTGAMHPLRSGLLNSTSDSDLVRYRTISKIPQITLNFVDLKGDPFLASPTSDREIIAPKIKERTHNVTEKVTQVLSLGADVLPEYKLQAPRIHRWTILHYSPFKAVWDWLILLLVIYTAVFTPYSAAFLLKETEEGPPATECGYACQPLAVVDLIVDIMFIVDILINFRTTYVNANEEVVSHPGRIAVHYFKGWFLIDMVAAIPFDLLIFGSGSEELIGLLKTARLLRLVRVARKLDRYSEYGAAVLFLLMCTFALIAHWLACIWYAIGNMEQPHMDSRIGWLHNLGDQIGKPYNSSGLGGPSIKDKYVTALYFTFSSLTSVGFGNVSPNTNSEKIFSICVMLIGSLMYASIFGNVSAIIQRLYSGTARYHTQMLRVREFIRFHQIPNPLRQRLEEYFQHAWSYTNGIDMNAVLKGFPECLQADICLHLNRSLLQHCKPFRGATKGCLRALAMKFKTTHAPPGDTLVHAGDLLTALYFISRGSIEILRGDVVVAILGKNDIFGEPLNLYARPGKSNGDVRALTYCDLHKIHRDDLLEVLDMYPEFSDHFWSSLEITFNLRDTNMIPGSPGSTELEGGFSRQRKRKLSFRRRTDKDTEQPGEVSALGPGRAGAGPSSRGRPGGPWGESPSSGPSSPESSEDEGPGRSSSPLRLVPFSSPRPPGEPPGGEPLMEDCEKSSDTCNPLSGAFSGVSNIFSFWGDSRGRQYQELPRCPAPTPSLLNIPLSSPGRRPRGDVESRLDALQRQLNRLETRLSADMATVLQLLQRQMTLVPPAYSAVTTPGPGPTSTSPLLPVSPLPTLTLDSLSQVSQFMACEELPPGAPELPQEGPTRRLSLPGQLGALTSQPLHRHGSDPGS
Outline: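 hERG-expressing HEK 293 cells, conventional whole-cell patch clamp; compound at 1 μM applied cumulatively for 5–10 min at room temperature; tail current inhibition read.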

[12] = Metabolic stability in human liver microsomes assessed as compound remaining at 1 uM after 60 mins; format: ADME; conditions: read-out: Stability
Outline: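 Compound (1 μM) incubated with human liver microsomes (0.3 mg/mL) at 37 °C, sampled at 0 and 60 min; percent remaining reported.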

[13] = tested on: Mus musculus; experiment: Anticolitis activity in po dosed TNBS-induced C57Bl6 mouse acute colitis model assessed as reduction of body weight loss administered as qd over 7 days, starting 2 days prior to TNBS challenge measured 5 days post TNBS challenge; format: functional, organism-based; outline: as §1
[14] = tested on: Mus musculus; experiment: Anticolitis activity in TNBS-induced C57Bl6 mouse acute colitis model assessed as decrease in bowel thickness and areas of ulceration at 10 mg/kg, po qd administered over 7 days, starting 2 days prior to TNBS challenge measured 5 days post TNBS challenge (reference value: 4.9); format: functional
Outline: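 Mouse acute colitis induced by TNBS. Compound given orally in carboxymethyl cellulose (CMC) once daily at 0.1, 1 and 10 mg/kg for 7 days, starting 2 days before induction; controls received CMC alone. Mice euthanised 5 days after TNBS. Colon damage graded with a semiquantitative macroscopic score; mean ± SEM of 10 mice per group, compared with vehicle.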

[15] = Permeability across apical to basolateral side in human Caco2 cells at 10 uM after 60 mins; format: ADME, cell-based; conditions: Caco-2, read-out: permeability

| SMILES | pKi [1] | pKi [2] | further results |
| --- | --- | --- | --- |
| CCCCCn1cc(C(=O)NCC23CC4CC(CC(C4)C2)C3)c(=O)c2ccccc21 | < 5.52 | 7.67 |  |
| CCCCCn1c(-c2ccccc2)c2c(=O)n(-c3ccccc3)nc-2c2ccccc21 | < 5.52 | < 5.52 |  |
| CCCCCn1cc(C(=O)NC23CC4CC(CC(C4)C2)C3)c(=O)c(-c2ccncc2)c1C | < 6.00 |  |  |
| CCCCCn1cc2c(=O)n(C3CCCCC3)nc-2c2ccccc21 |  |  | Emax [3]: 160% |
| CCCCCn1c(-c2ccccc2)c2c(=O)n(-c3ccc(OC)cc3)nc-2c2ccccc21 | < 5.52 | < 5.52 |  |
| CCCCCn1cc2c(=O)n(-c3ccc(OC)cc3)nc-2c2ccccc21 | < 5.52 | < 5.52 |  |
| CCCCCn1c(-c2ccccc2)c2c(=O)[nH]nc-2c2ccccc21 | < 5.52 | < 5.52 |  |
| CCCCCn1cc2c(=O)n(CC3CCCCC3)nc-2c2ccccc21 |  |  | Emax [3]: 149% |
| CCCCCn1cc2c(=O)n(CCC34CC5CC(CC(C5)C3)C4)nc-2c2ccccc21 | < 5.52 |  |  |
| CCCCCn1cc2c(=O)n(-c3ccccc3)nc-2c2ccccc21 | < 5.52 | 5.86 |  |
| CCCCCn1c(-c2ccccc2)c2c(=O)n(Cc3ccccc3)nc-2c2ccccc21 | < 5.52 | < 5.52 |  |
| CCCCCn1cc2c(=O)n(-c3cccc(C(F)(F)F)c3)nc-2c2ccccc21 | < 5.52 | 7.53 |  |
| CCCCCn1cc2c(=O)n(CCCc3ccccc3)nc-2c2ccccc21 | < 5.52 | < 5.52 |  |
| CCCCCn1cc2c(=O)n(CC34CC5CC(CC(C5)C3)C4)nc-2c2ccccc21 | < 5.52 |  | Activity [4]: Active; Emax [3]: 163%; Activity [5]: 65%; inhibition [6]: 30.6%; Activity [7]: Active; Activity [8]: Dose-dependent effect; fraction unbound at 18 h [9]: < 1; Activity [10]: inactive; inhibition at 1 µM [11]: 35.5%; remaining at 1 h, 1 µM [12]: 64%; Activity [13]: Dose-dependent effect; fold change (FC) [14]: 1.7; Papp A→B at 1 h, 10 µM [15]: 0.8 ×10⁻⁶ cm/s |
| CCCCCn1c(-c2ccccc2)c2c(=O)n(-c3cccc(C(F)(F)F)c3)nc-2c2ccccc21 | < 5.52 | < 5.52 |  |
| CCCCCn1c(-c2ccccc2)c2c(=O)n(CCCc3ccccc3)nc-2c2ccccc21 | < 5.52 | < 5.52 |  |
| CCCCCn1cc2c(=O)n(CCC3CCCCC3)nc-2c2ccccc21 |  |  | Emax [3]: 141% |
